Test results published in ChEMBL document CHEMBL1140046, “Novel and potent inhibitors of 5-lipoxygenase product synthesis based on the structure of pirinixic acid” (J Med Chem, 2008).
The source made the active and inactive calls. No cut-off for these calls is given here.

Legend:
[1] = target: T1, Polyunsaturated fatty acid 5-lipoxygenase (Homo sapiens, UniProt P09917); assay: Inhibition of 5-lipoxygenase in human intact polymorphonuclear leukocytes assessed as suppression of A23187-induced product formation
T1 sequence (P09917 whole entry): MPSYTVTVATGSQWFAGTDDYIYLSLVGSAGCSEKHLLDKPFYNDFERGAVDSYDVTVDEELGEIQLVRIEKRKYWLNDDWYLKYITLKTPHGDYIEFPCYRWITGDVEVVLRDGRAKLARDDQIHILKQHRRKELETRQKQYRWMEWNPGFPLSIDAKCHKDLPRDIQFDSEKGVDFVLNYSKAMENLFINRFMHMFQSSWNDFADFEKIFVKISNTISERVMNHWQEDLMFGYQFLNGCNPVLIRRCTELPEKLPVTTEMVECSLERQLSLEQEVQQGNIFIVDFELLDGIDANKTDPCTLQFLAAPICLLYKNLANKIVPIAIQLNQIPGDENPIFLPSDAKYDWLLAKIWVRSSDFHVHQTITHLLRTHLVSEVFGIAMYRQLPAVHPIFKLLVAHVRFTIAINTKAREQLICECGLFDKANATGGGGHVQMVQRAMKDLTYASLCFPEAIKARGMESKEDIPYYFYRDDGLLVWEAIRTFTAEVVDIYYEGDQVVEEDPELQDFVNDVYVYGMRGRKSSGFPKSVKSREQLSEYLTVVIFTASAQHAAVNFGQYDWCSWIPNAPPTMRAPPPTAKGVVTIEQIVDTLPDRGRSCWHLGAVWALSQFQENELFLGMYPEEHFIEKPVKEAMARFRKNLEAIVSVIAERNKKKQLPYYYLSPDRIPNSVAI
Outline: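 Same PMNL assay: 15 min RT preincubation, then 2.5 µM A23187 plus 20 µM exogenous AA for 10 min at 37 °C. HPLC read-out as ng 5-LO products per 10^6 cells. IC50 approximated by linear interpolation around 50% activity from 4-5 concentrations; mean ± SE, n = 3-5.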

[2] = target: T2, Polyunsaturated fatty acid 5-lipoxygenase (Homo sapiens) (UniProt P09917); assay: Inhibition of 5-lipoxygenase in human intact polymorphonuclear leukocytes assessed as suppression of A23187-induced product formation at 1 uM; set-up: scale not given: the % may be the effect or the level left
T2 sequence (whole entry): T1 sequence (P09917 whole entry)
Outline: (§1)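 Human PMNL were isolated from donor venous blood by dextran sedimentation, Nycoprep centrifugation and hypotonic lysis. 5 × 10^6 cells in 1 mL PBS pH 7.4 with 1 mg/mL glucose and 1 mM CaCl2 were preincubated 15 min at RT. Stimulation was with 2.5 µM A23187 plus 20 µM AA for 10 min at 37 °C. Methanol stop, PGB1 internal standard, HPLC of LTB4, its all-trans isomers and 5-H(P)ETE.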

[3] = target: T2, Polyunsaturated fatty acid 5-lipoxygenase (Homo sapiens); assay: Inhibition of 5-lipoxygenase in human intact polymorphonuclear leukocytes assessed as suppression of A23187-induced product formation at 10 uM; set-up: scale not given: the % may be the effect or the level left; outline: as §1
[4] = target: T2, Polyunsaturated fatty acid 5-lipoxygenase (Homo sapiens); assay: Inhibition of human recombinant 5-lipoxygenase expressed in Escherichia coli MV1190 assessed as suppression of CaCl2/arachidonic acid-induced product formation at 30 uM; set-up: scale not given: the % may be the effect or the level left
[5] = target: T2, Polyunsaturated fatty acid 5-lipoxygenase (Homo sapiens); assay: Inhibition of human recombinant 5-lipoxygenase expressed in Escherichia coli MV1190 assessed as suppression of CaCl2/arachidonic acid-induced product formation at 1 uM; set-up: scale not given: the % may be the effect or the level left
[6] = target: T1, Polyunsaturated fatty acid 5-lipoxygenase; assay: Inhibition of human recombinant 5-lipoxygenase expressed in Escherichia coli MV1190 assessed as suppression of CaCl2/arachidonic acid-induced product formation

IC50 [1] [nM] | Activity [2] | Activity [3] | Activity [4] [%] | Activity [5] [%] | IC50 [6] [nM] | SMILES
 | inactive | 69.1% |  |  |  | O=C(O)C(Sc1nc(Cl)cc(Nc2ccc3ncccc3c2)n1)c1ccccc1 (configuration not stated)
1100 | 51.8% | 1.6% |  |  |  | CCCCC(Sc1nc(Cl)cc(Nc2ccc3ncccc3c2)n1)C(=O)OCC (configuration not stated)
 | 87.6% | 26.7% | 51 | 95.6 | 31000 | CCCCCCC(Sc1nc(Cl)cc(NCc2ccc3ncccc3c2)n1)C(=O)O (configuration not stated)
 | inactive | 50% |  |  |  | CCCCC(Sc1nc(Cl)cc(Nc2ccc3ncccc3c2)n1)C(=O)O (configuration not stated)
1200 | 52.7% | 3.5% |  |  |  | CCOC(=O)C(Sc1nc(Cl)cc(Nc2ccc3ncccc3c2)n1)c1ccccc1 (configuration not stated)
2600 | 86.3% | 12.3% |  |  |  | CCOC(=O)CSc1nc(Cl)cc(Nc2ccc3ncccc3c2)n1
 | 91.4% | 10.7% | 72.6 | 93.7 |  | CCCCCCC(Sc1nc(Cl)cc(Oc2ccc3ncccc3c2)n1)C(=O)O (configuration not stated)
 | inactive | inactive |  |  |  | CC(Sc1nc(Cl)cc(Nc2ccc3ncccc3c2)n1)C(=O)O (configuration not stated)
600 | 27.9% | 4% | 43.8 | 68.2 | 19000 | CCCCCCC(Sc1nc(Cl)cc(Nc2ccc3ncccc3c2)n1)C(=O)OCC (configuration not stated)
 | inactive | 12% |  |  |  | CCOC(=O)C(C)Sc1nc(Cl)cc(Nc2ccc3ncccc3c2)n1 (configuration not stated)
 | inactive | 20.1% | 52.7 | 95.4 | 34000 | CCCCCCC(Sc1nc(Cl)cc(Nc2ccc3ncccc3c2)n1)C(=O)O (configuration not stated)
 | inactive | inactive |  |  |  | O=C(O)CSc1nc(Cl)cc(Nc2ccc3ncccc3c2)n1

Further lines, the molecule ahead of its results:

SMILES | IC50 [1] [nM] | Activity [2] | Activity [3] | Activity [4] [%] | Activity [5] [%] | IC50 [6] [nM]
CCOC(=O)CSc1nc(Cl)cc(Nc2cccc3c2CCC3)n1 | 3200 | 65.2% | 8.9% |  |  | 
CCOC(=O)CSc1nc(Cl)cc(Oc2ccc3ncccc3c2)n1 |  | inactive | 77.6% |  |  | 
CCCCCCC(Sc1nc(Cl)cc(Oc2ccc3ncccc3c2)n1)C(=O)OCC (configuration not stated) | 1700 | 67.4% | 4.5% | 59.2 | 79.1 | 
CCOC(=O)C(Sc1nc(Cl)cc(Nc2cccc(C)c2C)n1)c1ccccc1 (configuration not stated) | 1800 | 53.1% | 18.7% |  |  | 
CCCCCCC(Sc1nc(Cl)cc(NCc2ccc3ncccc3c2)n1)C(=O)OCC (configuration not stated) | 1400 | 57.4% | 11.4% | 56 | 70.7 | 37000
Cc1cccc(Nc2cc(Cl)nc(SC(C)C(=O)O)n2)c1C (configuration not stated) |  | inactive | inactive |  |  | 
Cc1cccc(Nc2cc(Cl)nc(SCC(=O)O)n2)c1C |  | inactive | inactive |  |  | 
CC(=O)N(O)C/C=C/c1cccc(Oc2ccccc2)c1 |  | 3.3% |  |  | 10.8 | 
O=C(O)CSc1nc(Cl)cc(Oc2ccc3ncccc3c2)n1 |  | inactive | inactive |  |  | 
CCCCCCC(Sc1nc(Cl)cc(Nc2cccc(C)c2C)n1)C(=O)OCC (configuration not stated) |  | 84.9% | 30.5% |  |  | 
CCOC(=O)CSc1nc(Cl)cc(OCc2ccc3ncccc3c2)n1 |  | 80% | 3.9% |  |  | 
CCCCCCC(Sc1nc(Cl)cc(Nc2cccc(C)c2C)n1)C(=O)O (configuration not stated) | 4100 | 64.3% | 28.9% |  |  | 
CCOC(=O)C(C)Sc1nc(Cl)cc(Nc2cccc(C)c2C)n1 (configuration not stated) |  | inactive | 22.8% |  |  | 
O=C(O)CSc1nc(Cl)cc(Nc2cccc3c2CCC3)n1 | 3900 | 71.1% | 14.5% |  |  | 
CCOC(=O)CSc1nc(Cl)cc(Nc2cccc(C)c2C)n1 |  | 76.9% | 77.7% |  |  | 
Cc1cccc(Nc2cc(Cl)nc(SC(C(=O)O)c3ccccc3)n2)c1C (configuration not stated) |  | inactive | inactive |  |  | 
